The values below come from ChEMBL document CHEMBL4364285 (J Med Chem, 2019).

Active and inactive are the calls of the source. The calls are words filed in the database; no cut-off is given here. Bounds are passed on as bounds.

Series [1] deals with T1, Cereblon isoform 4 (Magnetospirillum gryphiswaldense, UniProt A4TVL0).
T1 sequence (A4TVL0 whole entry): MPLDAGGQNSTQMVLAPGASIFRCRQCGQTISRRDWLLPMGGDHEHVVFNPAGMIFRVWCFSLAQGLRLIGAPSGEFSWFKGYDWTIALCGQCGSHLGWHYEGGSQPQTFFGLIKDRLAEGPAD
Briefly: Inhibition of MANT-uracil binding to wild-type Magnetospirillum gryphiswaldense CRBN isoform 4 by FRET assay. The gist of the method:
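Wild-type MsCI4 FRET binding assay, following an earlier protocol. Compounds were dissolved in DMSO, or in water or bicarbonate buffer where soluble. Ki values were derived from the binding curves.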

The target of series [2] is Protein cereblon/Zinc finger protein Aiolos (Homo sapiens) (UniProt Q96SW2+Q9UKT9). Description: Inhibition of CRBN-mediated IKFZ3 degradation in human OPM2 cells measured after 24 hrs by Western blot analysis. The series is classed as cell-based.
Series [3] concerns THP-1. Briefly: Inhibition of TPA-induced TNFalpha production in human THP1 cells at 3 uM by ELISA relative to control. The series is classed as functional. On the technique in general: An ELISA detects its analyte on a solid surface through an enzyme-linked reagent.
The nature of series [4]: Solubility of the compound in bicarbonate buffer. The class given is physicochemical.
The nature of series [5]: Solubility of the compound in water. The series is classed as physicochemical. Particulars: buffer.
The nature of series [6]: Terminal elimination half life in healthy human at 50 to 400 mg, po at pH 7.4. The series is classed as ADME, organism-based. The following applies: in vivo, read-out: beta t1/2.

Sequence of Protein cereblon/Zinc finger protein Aiolos (Homo sapiens) (Q96SW2 whole entry, looked up): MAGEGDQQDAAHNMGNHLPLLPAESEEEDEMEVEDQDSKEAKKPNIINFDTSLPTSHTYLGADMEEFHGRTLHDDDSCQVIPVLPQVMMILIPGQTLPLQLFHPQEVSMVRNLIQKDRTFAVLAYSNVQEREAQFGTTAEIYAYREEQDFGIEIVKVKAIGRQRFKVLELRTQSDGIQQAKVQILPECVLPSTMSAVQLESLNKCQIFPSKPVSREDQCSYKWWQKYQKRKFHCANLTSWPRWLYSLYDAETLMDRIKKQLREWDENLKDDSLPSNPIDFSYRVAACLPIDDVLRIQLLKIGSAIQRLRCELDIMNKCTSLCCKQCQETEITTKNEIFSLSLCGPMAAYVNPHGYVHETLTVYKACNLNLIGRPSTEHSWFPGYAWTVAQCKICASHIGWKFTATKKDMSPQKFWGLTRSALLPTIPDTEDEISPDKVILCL
Sequence of Protein cereblon/Zinc finger protein Aiolos (Homo sapiens) (Q9UKT9 whole entry, looked up): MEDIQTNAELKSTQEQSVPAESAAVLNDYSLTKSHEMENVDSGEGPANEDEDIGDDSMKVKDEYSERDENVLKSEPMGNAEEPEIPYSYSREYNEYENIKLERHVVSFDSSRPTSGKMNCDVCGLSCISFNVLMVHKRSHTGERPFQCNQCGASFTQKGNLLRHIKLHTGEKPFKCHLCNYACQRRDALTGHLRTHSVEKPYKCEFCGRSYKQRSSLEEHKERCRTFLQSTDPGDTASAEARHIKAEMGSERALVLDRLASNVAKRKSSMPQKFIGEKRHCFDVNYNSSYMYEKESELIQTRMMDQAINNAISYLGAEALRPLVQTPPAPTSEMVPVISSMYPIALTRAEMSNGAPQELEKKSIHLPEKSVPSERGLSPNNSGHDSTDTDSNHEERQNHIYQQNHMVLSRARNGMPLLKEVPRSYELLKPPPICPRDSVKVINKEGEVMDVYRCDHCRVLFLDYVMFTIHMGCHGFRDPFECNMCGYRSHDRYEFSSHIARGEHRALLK

On to `O=C1CC(NC(=O)c2sc3cccc(Cl)c3c2Cl)C(=O)N1` (stereo unspecified), for which affinity in series [1] was put at a Ki of 20 µM. The inhibition result in series [2] is “inactive”.
The like results for `O=C1CCC(NC(=O)OC[C@@H]2CCCN2)C(=O)N1` (stereo partly specified) were, in that order, 45 µM and “inactive”.
`Nc1cccc2c1C(=O)N(C1CC(=O)NC1=O)C2=O` (stereo unspecified) yielded a Ki in series [1] of more than 40 µM.
Turning to `O=C1CCC(NC(=O)c2ccccc2C(=O)O)C(=O)N1` (stereo unspecified), in series [3], testing at 3 µM gave an inhibition of 80%.
In turn, `O=C(O)CCC(=O)NCc1ccc(COC(=O)NC2CCC(=O)NC2=O)cc1` (stereo unspecified) gave a Ki in series [1] of 36 µM. This compound registered a solubility in series [4] of more than 200 mM. Further, the inhibition result in series [2] is “inactive”.
In series [1], `Nc1cccc2c1C(=O)N(C1CCC(=O)NC1=O)C2=O` (stereo unspecified) [POMALIDOMIDE] returned a Ki of 0.8 µM.
With `O=C(O)CCC(=O)NCc1ccc(COC(=O)NC2CC(=O)NC2=O)cc1` (stereo unspecified), the Ki in series [1] is 12 µM. The compound also came in with a solubility in series [4] of more than 200 mM. Further, the inhibition result in series [2] is “inactive”.
On to `O=C(/C=C/c1ccccc1)NC1CC(=O)NC1=O` (stereo unspecified), for which the Ki in series [1] came out at 20 µM.
Compound `O=C1CC(N2C(=O)c3cccc([N+](=O)[O-])c3C2=O)C(=O)N1` (stereo unspecified) gave a Ki in series [1] of more than 40 µM. Also, the inhibition result in series [2] is “inactive”.
The like results for `O=C1CC(NC(=O)Cc2ccccc2)C(=O)N1` (stereo unspecified) were, in that order, more than 40 µM and “inactive”.
Consider `NC[C@H]1CC[C@@H](COC(=O)NC2CC(=O)NC2=O)CC1.O=C(O)C(F)(F)F` (stereo partly specified), for which, in series [5], the solubility result is on record as “Soluble”. Moreover, the inhibition entry in series [2] was “inactive”.
For the compound `NCc1ccc(COC(=O)NC2CC(=O)NC2=O)cc1.O=C(O)C(F)(F)F` (stereo unspecified), in series [5], the solubility result is on record as “Soluble”. In series [1], this compound displayed a Ki of 12 µM. Further, in series [2], the inhibition entry was “inactive”.
`O=C1CCC(N2C(=O)c3ccc([N+](=O)[O-])cc3C2=O)C(=O)N1` (stereo unspecified) had a Ki in series [1] of 9 µM. Also, in series [2], the inhibition entry was “inactive”.
`O=C1CC(NC(=O)OCc2ccccc2)C(=O)N1` (stereo unspecified): the Ki in series [1] was found to be 4 µM.
`O=C1CC(N2C(=O)c3ccc([N+](=O)[O-])cc3C2=O)C(=O)N1` (stereo unspecified) registered a Ki in series [1] of 11 µM. Besides, the inhibition result in series [2] is “inactive”.
Compound `CC(C)=CC(=O)NC1CC(=O)NC1=O` (stereo unspecified) showed an inhibitory constant (Ki) in series [1] of more than 40 µM. In series [2], the inhibition entry is “inactive”.
For `O=C1CC(NC(=O)OC[C@@H]2CCCN2)C(=O)N1` (stereo partly specified), in series [2], the inhibition entry is “inactive”.
For the compound `O=C1CCC(N2C(=O)c3ccccc3C2=O)C(=O)N1` (stereo unspecified) [THALIDOMIDE], the half-life in series [6] lay in the range of 5.5 to 7.3 h.
On to `NC[C@H]1CC[C@@H](COC(=O)NC2CCC(=O)NC2=O)CC1.O=C(O)C(F)(F)F` (stereo partly specified), for which, in series [5], the solubility result was “Soluble”. Also, the inhibition entry in series [2] was “inactive”.
For the compound `Nc1cccc2c1CN(C1CCC(=O)NC1=O)C2=O` (stereo unspecified) [LENALIDOMIDE], in series [1], the affinity corresponds to a Ki of 3.1 µM.
In series [1], `O=C1CCC(N2C(=O)c3cccc([N+](=O)[O-])c3C2=O)C(=O)N1` (stereo unspecified) gave an inhibition constant Ki of more than 40 µM. In series [2], the inhibition entry was “inactive”.
On the same counts, the results for `O=C1CC(NC(=O)c2sc3ccccc3c2Cl)C(=O)N1` (stereo unspecified) are more than 40 µM and “inactive”.
In series [1], `O=C1CC(NC(=O)c2cc([N+](=O)[O-])cc([N+](=O)[O-])c2)C(=O)N1` (stereo unspecified) gave a Ki of more than 99 µM. Also, the inhibition entry in series [2] is “inactive”.

In general, Ki refers to a measure of affinity in units of concentration, obtained from inhibition or displacement. For orientation: inhibition means the change of the read-out against control, counted positive when it falls. One may read the solubility as the dissolved amount per volume that the medium holds. High values mean much dissolved substance, low ones little dissolved substance.
